Experimental data as given in ChEMBL document CHEMBL3526068, “In vitro investigation of human UDP-glucuronosyltransferase isoforms responsible for tacrolimus glucuronidation: predominant contribution of UGT1A4” (Drug Metab Dispos, 2011).

Experiments:
[1] = test system: C=CC[C@@H]1/C=C(\C)C[C@H](C)C[C@H](OC)[C@H]2O[C@@](O)(C(=O)C(=O)N3CCCC[C@H]3C(=O)O[C@H](/C(C)=C/[C@@H]3CC[C@@H](O)[C@H](OC)C3)[C@H](C)[C@@H](O)CC1=O)[C@H](C)C[C@@H]2OC; test: Activity of UGT1A4*2 mutant (unknown origin) overexpressed in HEK293 cells assessed as enzyme-mediated glucuronidation after 1 hr by Eadie-Hofstee plot analysis; format: ADME, cell-based, Homo sapiens
In short: (§1)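 Tacrolimus at 25–750 μM was incubated 1 h and glucuronide was measured by LC-MS/MS. A kinetic model was fitted, and Vmax was adjusted for UGT1A4 protein content. Data are mean ± SD of triplicates from three independent experiments.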

[2] = Drug metabolism in human intestine assessed as glucuronidation after 1 hr by Eadie-Hofstee plot analysis; format: ADME, tissue-based
In short: (§2)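 Pooled human intestine microsomes were incubated 1 h with tacrolimus at 25–750 μM. Glucuronide formation was measured by LC-MS/MS, and kinetic parameters came from a selected enzyme kinetic model fit. Data are mean ± SD of triplicate determinations from three independent experiments.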

[3] = Drug metabolism in human intestine assessed as glucuronidation at 25 to 750 uM after 1 hr by Eadie-Hofstee plot analysis; format: ADME, tissue-based; in short: as §2
[4] = test system: Liver microsome; test: Drug metabolism in human liver microsomes assessed as glucuronidation at 200 uM after 16 hrs by LC-MS analysis; format: ADME
In short: (§3)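 Microsomes from human liver, kidney and intestine, or from HEK293 cells overexpressing individual UGT1A or UGT2B enzymes, were prepared by differential centrifugation. They were incubated 16 h at 37°C with 200 μM tacrolimus. Tacrolimus glucuronide was detected by LC-MS/MS (C8 column, ammonium acetate/acetic acid–methanol gradient, positive electrospray), with CsA d4 as a marker.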

[5] = Drug metabolism in human intestine microsomes assessed as glucuronidation at 200 uM after 16 hrs by LC-MS analysis; format: ADME; in short: as §3
[6] = target: T1, UDP-glucuronosyltransferase 1A4 (Homo sapiens, UniProt P22310); test: Activity at human recombinant UGT1A4 assessed as enzyme-mediated tacrolimus glucuronide formation at 200 uM after 16 hrs by LC-MS analysis; format: ADME; in short: as §3
T1 sequence (P22310 whole entry): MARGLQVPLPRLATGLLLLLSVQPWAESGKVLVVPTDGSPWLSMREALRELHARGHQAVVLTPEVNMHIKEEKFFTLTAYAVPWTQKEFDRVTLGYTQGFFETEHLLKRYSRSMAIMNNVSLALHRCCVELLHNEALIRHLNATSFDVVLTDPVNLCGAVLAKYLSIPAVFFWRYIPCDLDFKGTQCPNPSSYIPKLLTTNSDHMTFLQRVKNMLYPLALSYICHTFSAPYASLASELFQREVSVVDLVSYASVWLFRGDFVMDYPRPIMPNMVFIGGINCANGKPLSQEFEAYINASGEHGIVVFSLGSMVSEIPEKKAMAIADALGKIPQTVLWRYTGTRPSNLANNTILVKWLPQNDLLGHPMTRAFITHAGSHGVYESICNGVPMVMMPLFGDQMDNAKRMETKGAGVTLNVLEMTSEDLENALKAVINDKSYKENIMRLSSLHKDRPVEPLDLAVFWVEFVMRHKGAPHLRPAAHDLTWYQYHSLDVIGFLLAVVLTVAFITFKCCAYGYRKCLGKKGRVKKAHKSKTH

[7] = target: T2, UDP-glucuronosyltransferase 2B7 (Homo sapiens, UniProt P16662); test: Drug metabolism in human kidney microsomes assessed as UGT2B7-mediated tacrolimus glucuronide formation at 200 uM after 16 hrs by LC-MS analysis; format: ADME; in short: as §3
T2 sequence (P16662 whole entry): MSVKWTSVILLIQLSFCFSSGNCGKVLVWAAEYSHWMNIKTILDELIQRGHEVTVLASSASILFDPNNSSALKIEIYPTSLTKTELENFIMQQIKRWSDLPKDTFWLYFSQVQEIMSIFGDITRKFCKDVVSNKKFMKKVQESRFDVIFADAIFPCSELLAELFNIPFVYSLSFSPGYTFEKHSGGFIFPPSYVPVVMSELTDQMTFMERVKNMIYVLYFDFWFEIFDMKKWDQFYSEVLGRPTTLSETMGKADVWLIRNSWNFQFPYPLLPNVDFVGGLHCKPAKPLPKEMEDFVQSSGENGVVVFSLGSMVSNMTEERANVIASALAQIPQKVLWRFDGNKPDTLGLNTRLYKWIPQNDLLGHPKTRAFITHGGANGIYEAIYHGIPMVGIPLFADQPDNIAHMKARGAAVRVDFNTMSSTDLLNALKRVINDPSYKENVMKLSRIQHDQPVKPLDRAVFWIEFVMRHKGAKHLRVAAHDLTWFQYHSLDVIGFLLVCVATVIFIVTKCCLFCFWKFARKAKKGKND

[8] = test system: UGT1A4*1; test: Activity of UGT1A4*1 mutant (unknown origin) overexpressed in HEK293 cells assessed as enzyme-mediated glucuronidation after 1 hr by Eadie-Hofstee plot analysis; format: ADME, cell-based; details: human, HEK293 cells overexpressing UGT1A4*1; in short: as §1
[9] = Activity of UGT1A4*1 mutant (unknown origin) overexpressed in HEK293 cells assessed as enzyme-mediated glucuronidation at 25 to 750 uM after 1 hr by Eadie-Hofstee plot analysis; format: ADME, cell-based; details: human, hek293, 1 h; in short: as §1
[10] = target: UDP-glucuronosyltransferase 1A4 (Homo sapiens, UniProt P22310, P24T); test: Activity of UGT1A4*2 mutant (unknown origin) overexpressed in HEK293 cells assessed as enzyme-mediated glucuronidation at 25 to 750 uM after 1 hr by Eadie-Hofstee plot analysis; format: ADME, cell-based; details: hek293, 1 h; in short: as §1
UDP-glucuronosyltransferase 1A4 (Homo sapiens, UniProt P22310, P24T), sequence (P22310 whole entry P24T): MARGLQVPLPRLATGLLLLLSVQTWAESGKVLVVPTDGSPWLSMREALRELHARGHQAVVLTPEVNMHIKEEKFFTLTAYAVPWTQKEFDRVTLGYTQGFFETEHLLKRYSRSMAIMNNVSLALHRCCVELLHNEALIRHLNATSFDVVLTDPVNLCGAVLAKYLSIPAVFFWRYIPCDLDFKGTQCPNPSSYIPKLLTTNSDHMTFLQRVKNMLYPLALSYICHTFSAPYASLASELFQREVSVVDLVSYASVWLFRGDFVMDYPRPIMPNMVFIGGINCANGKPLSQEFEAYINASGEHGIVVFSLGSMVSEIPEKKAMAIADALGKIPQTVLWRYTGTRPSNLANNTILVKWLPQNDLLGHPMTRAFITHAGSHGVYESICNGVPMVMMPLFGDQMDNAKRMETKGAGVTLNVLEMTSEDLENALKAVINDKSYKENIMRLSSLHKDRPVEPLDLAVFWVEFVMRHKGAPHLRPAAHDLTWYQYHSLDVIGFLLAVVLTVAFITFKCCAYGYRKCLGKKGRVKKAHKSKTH

[11] = target: UDP-glucuronosyltransferase 1A4 (Homo sapiens, UniProt P22310, L48V); test: Activity of UGT1A4*3 mutant (unknown origin) overexpressed in HEK293 cells assessed as enzyme-mediated glucuronidation at 25 to 750 uM after 1 hr by Eadie-Hofstee plot analysis; format: ADME, cell-based; details: hek293, 1 h; in short: as §1
UDP-glucuronosyltransferase 1A4 (Homo sapiens, UniProt P22310, L48V), sequence (P22310 29-534 L48V limits assumed): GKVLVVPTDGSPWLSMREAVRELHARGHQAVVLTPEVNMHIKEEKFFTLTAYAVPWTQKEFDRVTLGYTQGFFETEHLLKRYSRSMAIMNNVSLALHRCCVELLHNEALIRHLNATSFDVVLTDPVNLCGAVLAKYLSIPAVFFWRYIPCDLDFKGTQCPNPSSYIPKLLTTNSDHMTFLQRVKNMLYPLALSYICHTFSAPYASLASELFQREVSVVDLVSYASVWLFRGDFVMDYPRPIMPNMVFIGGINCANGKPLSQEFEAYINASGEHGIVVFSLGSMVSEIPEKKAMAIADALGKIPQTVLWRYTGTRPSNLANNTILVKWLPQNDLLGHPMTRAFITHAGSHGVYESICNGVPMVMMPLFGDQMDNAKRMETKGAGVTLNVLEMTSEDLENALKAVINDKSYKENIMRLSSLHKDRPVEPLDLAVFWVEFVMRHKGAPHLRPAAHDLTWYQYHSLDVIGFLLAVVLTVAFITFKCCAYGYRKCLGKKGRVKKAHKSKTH

[12] = test system: UGT1A4*4; test: Activity of UGT1A4*4 mutant (unknown origin) overexpressed in HEK293 cells assessed as enzyme-mediated glucuronidation after 1 hr by Eadie-Hofstee plot analysis; format: ADME, cell-based; details: human, HEK293 cells overexpressing UGT1A4*4; in short: as §1
[13] = Activity of UGT1A4*4 mutant (unknown origin) overexpressed in HEK293 cells assessed as enzyme-mediated glucuronidation at 25 to 750 uM after 1 hr by Eadie-Hofstee plot analysis; format: ADME, cell-based; details: human, hek293, 1 h; in short: as §1
[14] = test system: C=CC[C@@H]1/C=C(\C)C[C@H](C)C[C@H](OC)[C@H]2O[C@@](O)(C(=O)C(=O)N3CCCC[C@H]3C(=O)O[C@H](/C(C)=C/[C@@H]3CC[C@@H](O)[C@H](OC)C3)[C@H](C)[C@@H](O)CC1=O)[C@H](C)C[C@@H]2OC; test: Activity of UGT1A4*3 mutant (unknown origin) overexpressed in HEK293 cells assessed as enzyme-mediated glucuronidation after 1 hr by Eadie-Hofstee plot analysis; format: ADME, cell-based, Homo sapiens; in short: as §1

Compound “UDP-glucuronosyltransferase 1A4 (Homo sapiens; P24T)” has a Km [1] of 114 µM.
With `C=CC[C@@H]1/C=C(\C)C[C@H](C)C[C@H](OC)[C@H]2O[C@@](O)(C(=O)C(=O)N3CCCC[C@H]3C(=O)O[C@H](/C(C)=C/[C@@H]3CC[C@@H](O)[C@H](OC)C3)[C@H](C)[C@@H](O)CC1=O)[C@H](C)C[C@@H]2OC` [TACROLIMUS ANHYDROUS] the Km at 1 h [2] was 51.8 µM, the Vmax [3] was 0.04 area/min/mg and the Drug metabolism [4] was “metabolite_detected”. The Drug metabolism [5] was “metabolite_detected”, the Drug metabolism [6] was “metabolite_detected” and the Drug metabolism [7] was “metabolite_not_detected”. It also gave a Km at 1 h [8] of 91 µM, a Vmax [9] of 1.65 area/min/mg and a Vmax [10] of 1.65 area/min/mg. For the same compound, the Vmax [11] was 2.23 area/min/mg, the Km at 1 h [12] was 101 µM and the Vmax [13] was 3.14 area/min/mg.
“UDP-glucuronosyltransferase 1A4 (Homo sapiens; L48V)” gave a Km [14] of 126 µM.
